Source: ChEMBL document CHEMBL1122685, “Identification of an acridine photoaffinity probe for trypanocidal action” (1984)

Columns and labels:
Type in all cases: functional
Trypanosoma brucei [1] = assay: Trypanocidal activity against Trypanosoma brucei, exposure of parasites to compound prior to injection into mice at 10 e-5 M concentration in dark conditions
In short: (§1)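 T. brucei EATRO 110 was separated from blood on DEAE-cellulose and washed in Tris-saline-glucose (TSG). Parasites at 5×10^6/mL in TSG were gently rotated 10 min with drug at the final concentration, kept dark under a red safelight until injection. Swiss mice, five per group, received 5×10^5 parasites ip in 0.1 mL. Read-out was mean days survival ±SD over 30 days, against untreated-parasite controls.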

Trypanosoma brucei [2] = assay: Trypanocidal activity against Trypanosoma brucei, exposure of parasites to compound prior to injection into mice at 10 e-6 M concentration in dark conditions; in short: as §1
Trypanosoma brucei [3] = assay: Trypanocidal activity against Trypanosoma brucei, exposure of parasites to compound prior to injection into mice at 10 e-4 M concentration in dark conditions; in short: as §1
Trypanosoma brucei [4] = assay: Trypanocidal activity against Trypanosoma brucei, exposure of parasites to compound prior to injection into mice at 10 e-5 M concentration in presence of light; set-up: unit: days
In short: (§2)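 DEAE-purified T. brucei EATRO 110 at 5×10^6/mL in TSG was mixed with drug at the final concentration by gentle rotation for 10 min. Samples were light-activated for 10 min under a 30W fluorescent lamp 4 cm above. 5×10^5 treated parasites in 0.1 mL were injected ip into Swiss mice, five per group. Survival was scored daily for 30 days and reported as mean days ±SD, with untreated controls.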

Trypanosoma brucei [5] = assay: Compound is evaluated for trypanocidal activity against Trypanosoma brucei, by exposing the parasites directly to compound prior to injection to mice at 10 e-7 M concentration in presence of light; set-up: unit: days; in short: as §2
Trypanosoma brucei [6] = assay: Compound is evaluated for trypanocidal activity against Trypanosoma brucei, by exposing the parasites directly to compound prior to injection to mice at 10 e-6 M concentration (pre) in presence of light.
In short: (§3)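 Compound was irradiated 1 h before contact with T. brucei EATRO 110 (5×10^6/mL in TSG, final drug concentration). After 10 min gentle rotation, the mixture was irradiated again for 10 min under a 30W fluorescent lamp at 4 cm. 5×10^5 parasites in 0.1 mL were given ip to five Swiss mice per group. Read-out was mean days survival ±SD over 30 days, with untreated controls.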

Trypanosoma brucei [7] = assay: Trypanocidal activity against Trypanosoma brucei, exposur of parasites to compound prior to injection into mice at 10 e-6 M concentration in presence of light; set-up: unit: days; in short: as §2
Trypanosoma brucei [8] = assay: Compound is evaluated for trypanocidal activity against Trypanosoma brucei, by exposing the parasites directly to compound prior to injection to mice at 10 e-7 M concentration in dark conditions; set-up: unit: days; in short: as §1
Trypanosoma brucei [9] = assay: Trypanocidal activity against Trypanosoma brucei, exposure of parasites to compound prior to injection into mice at 10 e-4 M concentration in presence of light; set-up: unit: days; in short: as §2
Trypanosoma brucei [10] = assay: Compound is evaluated for trypanocidal activity against Trypanosoma brucei, by exposing the parasites directly to compound prior to injection to mice at 10 e-5 M concentration (pre) in presence of light; in short: as §3
Trypanosoma brucei [11] = assay: Compound is evaluated for trypanocidal activity against Trypanosoma brucei, by exposing the parasites directly to compound prior to injection to mice at 10 e-5 M concentration (pre) in dark conditions
In short: (§4)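 Drug was preirradiated 1 h with visible light, then added at the final concentration to T. brucei EATRO 110 (5×10^6/mL in TSG) and rotated 10 min. The parasites were then kept dark with a red safelight. Swiss mice, five per group, were injected ip with 0.1 mL holding 5×10^5 parasites. Mean days survival ±SD was scored over 30 days against untreated-parasite controls.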

Trypanosoma brucei [12] = assay: Compound is evaluated for trypanocidal activity against Trypanosoma brucei, by exposing the parasites directly to compound prior to injection to mice at 10 e-5 M concentration in presence of light; in short: as §2
Trypanosoma brucei [13] = assay: Compound is evaluated for trypanocidal activity against Trypanosoma brucei, by exposing the parasites directly to compound prior to injection to mice at 10 e-6 M concentration (pre) in dark conditions; in short: as §4
Trypanosoma brucei [14] = assay: Compound is evaluated for trypanocidal activity against Trypanosoma brucei, by exposing the parasites directly to compound prior to injection to mice at 10 E-6 M concentration in dark conditions; in short: as §1
Trypanosoma brucei [15] = assay: Compound is evaluated for trypanocidal activity against Trypanosoma brucei, by exposing the parasites directly to compound prior to injection to mice at 10 E-4 M concentration in presence of light; in short: as §2
Trypanosoma brucei [16] = assay: Compound is evaluated for trypanocidal activity against Trypanosoma brucei, by exposing the parasites directly to compound prior to injection to mice at 10 E-5 M concentration in dark conditions; in short: as §1
Trypanosoma brucei [17] = assay: Compound is evaluated for trypanocidal activity against Trypanosoma brucei, by exposing the parasites directly to compound prior to injection to mice at 10 E-4 M concentration in dark conditions; in short: as §1
Trypanosoma brucei [18] = assay: Compound is evaluated for trypanocidal activity against Trypanosoma brucei, by exposing the parasites directly to compound prior to injection to mice at 10 E-5 M concentration in presence of light; in short: as §2
Trypanosoma brucei [19] = assay: Compound is evaluated for trypanocidal activity against Trypanosoma brucei, by exposing the parasites directly to compound prior to injection to mice at 10 E-6 M concentration in presence of light; in short: as §2

Row | SMILES | Activity (Trypanosoma brucei [1]) | Activity (Trypanosoma brucei [2]) | Mean survival time of infected mice (days) (Trypanosoma brucei [3]) | Activity (Trypanosoma brucei [4]) | Activity (Trypanosoma brucei [5]) | Mean survival of mice (days) (Trypanosoma brucei [6]) | Activity (Trypanosoma brucei [7]) | Activity (Trypanosoma brucei [8]) | Activity (Trypanosoma brucei [9]) | Activity (Trypanosoma brucei [10]) | Activity (Trypanosoma brucei [11]) | Activity (Trypanosoma brucei [12]) | Activity (Trypanosoma brucei [13]) | Activity (Trypanosoma brucei [14]) | Activity (Trypanosoma brucei [15]) | Activity (Trypanosoma brucei [16]) | Activity (Trypanosoma brucei [17]) | Activity (Trypanosoma brucei [18]) | Activity (Trypanosoma brucei [19])
1 | CN(C)CCCNc1c2ccccc2nc2cccc([N+](=O)[O-])c12 [NITRACRINE] | 5.7 | 5.7 | 30 | 30 | 6.6 | 10.4 | 22.9 | 6 | 30 |  |  |  |  |  |  |  |  |  | 
2 | C[n+]1c2ccccc2c(N=[N+]=[N-])c2ccccc21.[Cl-] | 3.6 | 5 | 30 | 20 | 6.2 | 8.6 | 6.8 | 5.2 | 30 |  |  |  |  |  |  |  |  |  | 
3 | [N-]=[N+]=Nc1ccc2cc3ccc(N)cc3nc2c1 | 5.5 | 4.6 | 8.3 | 12.7 | 5.9 | 5.4 | 11.2 | 5.7 | 30 | 5.2 | 5.2 |  |  |  |  |  |  |  | 
4 | [N-]=[N+]=Nc1c2ccccc2nc2ccccc12 | 30 | 5 | 30 | 30 | 4 | 4.2 | 30 | 4.6 | 30 |  |  |  |  |  |  |  |  |  | 
5 | [N-]=[N+]=Nc1c2ccccc2nc2cccc([N+](=O)[O-])c12 | 10 | 4.2 | 30 | 30 | 5 | 4 | 6 | 5.4 | 30 |  |  |  |  |  |  |  |  |  | 
6 | C[n+]1c2ccccc2cc2cc(N)ccc21.[Cl-] | 5.8 | 3.6 | 30 | 6.8 |  |  | 6 |  | 30 |  |  |  |  |  |  |  |  |  | 
7 | [N-]=[N+]=Nc1ccc2nc3ccccc3c(N)c2c1 | 5.4 | 4.8 | 9.8 | 30 | 6 | 4.6 | 11.6 | 4.6 | 30 |  |  |  |  |  |  |  |  |  | 
8 | Nc1ccc(Nc2c3ccccc3nc3ccccc23)cc1 | 5 | 5.4 | 30 | 6.4 |  |  | 4.4 |  | 30 |  |  |  |  |  |  |  |  |  | 
9 | C[n+]1c2ccccc2c(N)c2ccccc21.[Cl-] | 5.4 | 4.2 | 30 | 21 |  | 6.2 | 5.8 |  | 30 |  |  |  |  |  |  |  |  |  | 
10 | CC[n+]1c(-c2ccccc2)c2cc(N=[N+]=[N-])ccc2c2ccc(N)cc21.[Cl-] |  | 4.6 |  |  | 27.4 |  | 30 | 4 |  |  |  |  |  |  |  |  |  |  | 
11 | [N-]=[N+]=Nc1ccc2cc3ccc(N=[N+]=[N-])cc3nc2c1 |  |  | 6 |  |  |  |  |  | 5.5 |  |  |  |  |  |  |  |  |  | 
12 | C[n+]1c2ccccc2cc2ccc(N)cc21.[Cl-] | 14.2 | 6.9 | 30 |  | 12.4 | 15.5 | 30 | 4.6 |  |  |  | 30 |  |  |  |  |  |  | 
13 | C[n+]1c2ccccc2cc2c(N)cccc21.[Cl-] | 4.6 | 4 | 30 | 6.4 |  |  | 4.2 |  | 30 |  |  |  |  |  |  |  |  |  | 
14 | C[n+]1c2ccccc2cc2cc(N=[N+]=[N-])ccc21.[Cl-] | 14.5 | 4.4 | 30 | 13.9 | 4.2 | 4.8 | 5.5 | 4.8 | 30 |  |  |  |  |  |  |  |  |  | 
15 | C[n+]1c2cc(N)ccc2cc2ccc(N)cc21.[Cl-] [EUFLAVINE] | 30 | 6.9 | 30 | 30 | 17.8 | 30 | 30 | 6.3 |  |  |  |  | 7.8 |  |  |  |  |  | 
16 | C[n+]1c2cc(N)ccc2cc2ccc(N=[N+]=[N-])cc21.[Cl-] | 18.2 | 6.9 | 30 | 30 | 30 | 5.5 | 30 | 6.4 | 30 |  |  |  | 6.3 |  |  |  |  |  | 
17 | C[n+]1c2cc(N=[N+]=[N-])ccc2cc2ccc(N=[N+]=[N-])cc21.[Cl-] | 6 | 5.8 | 30 | 26.6 | 5.6 | 5.4 | 8.2 | 5.4 | 30 |  |  |  |  |  |  |  |  |  | 
18 | Nc1ccc2c(N)c3ccccc3nc2c1 | 8.1 | 5 | 30 | 30 | 15 | 27.8 | 17.4 | 5.2 | 30 |  |  |  |  |  |  |  |  |  | 
19 | C[n+]1c2ccccc2cc2ccc(N=[N+]=[N-])cc21.[Cl-] | 6.6 | 5.4 | 30 | 30 |  | 5 | 8.6 |  | 30 | 5.8 | 4.4 |  | 4.7 |  |  |  |  |  | 
20 | Nc1c2ccccc2nc2cccc([N+](=O)[O-])c12 | 25.4 | 4.4 | 30 | 30 |  |  | 5.8 |  | 30 |  |  |  |  |  |  |  |  |  | 
21 | C[n+]1c2ccccc2cc2c(N=[N+]=[N-])cccc21.[Cl-] | 6.4 |  | 4.4 | 4.8 |  |  |  |  | 4.8 |  |  |  |  |  |  |  |  |  | 
22 | [N-]=[N+]=Nc1ccc(Nc2c3ccccc3nc3ccccc23)cc1 | 4 | 4.4 | 4.8 | 30 |  |  | 5.8 |  | 30 |  |  |  |  |  |  |  |  |  | 
23 | [N-]=[N+]=Nc1ccc2c(N)c3ccccc3nc2c1 | 6.3 | 5.8 | 25.3 | 14.2 |  |  | 7.6 |  | 26.8 | 5.2 |  |  |  |  |  |  |  |  | 
24 | Nc1cccc2nc3ccccc3c(N)c12 |  |  |  |  |  |  |  |  |  |  |  |  |  | 5.4 | 30 | 4.6 | 30 | 5.6 | 4.6
